Assays:
[1] = system: Human immunodeficiency virus 1; assay: Antiviral activity against wild type HIV-1 NL4-3 infected in MT-2 cells assessed as inhibition of viral replication in presence of 40% human serum and 27 mg/ml human serum albumin by luciferase reporter gene based multicycle replication assay; assay type: functional, organism-based; conditions: Human immunodeficiency virus 1, NL4-3, MT2
[2] = Metabolic stability in human liver microsomes assessed as half life; assay type: ADME, Microsome; conditions: time 2 min
[3] = Metabolic stability in rat liver microsomes assessed as half life; assay type: ADME, Microsome; conditions: time 2 min
[4] = AUC (0 to 24) in rat at 5 mg/kg, po measured after 24 hrs; assay type: ADME, organism-based; parameters: route oral, time 24 hrs, dose 5 mg/kg; conditions: in vivo
In short: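 Rats dosed orally at 5 mg/kg (IV arm 1 mg/kg). Vehicle was PEG 300/ethanol/Tween 80 (89:10:1 v/v) or PEG 300/ethanol/0.1 N NaOH/Tween 80 (84.5:10:5:0.5 v/v). Values are the mean of 3 rats unless noted (some n = 2), from a full 24 h PK run; AUC_total also drew on a 6 h PK screen.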

[5] = Tmax in rat at 5 mg/kg, po measured after 24 hrs; assay type: ADME, organism-based; conditions: in vivo
In short: (§1)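 Rats dosed 5 mg/kg PO and 1 mg/kg IV; each value is the mean of 3 rats unless otherwise noted (some n = 2). Vehicle PEG 300/ethanol/Tween 80 (89:10:1 v/v), or PEG 300/ethanol/0.1 N NaOH/Tween 80 (84.5:10:5:0.5 v/v). F, tmax, Cmax and CL come from a full 24 h PK screen. AUCtotal is derived from the full 24 h run plus a 6 h PK screen.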

[6] = Clearance in rat at 1 mg/kg, iv measured after 24 hrs; assay type: ADME, organism-based; conditions: in vivo; in short: as §1
[7] = Volume of distribution at steady state in rat at 1 mg/kg, iv; assay type: ADME, organism-based; conditions: in vivo, read-out: Vdss
[8] = system: Human immunodeficiency virus 1; assay: Antiviral activity against wild type HIV-1 NL4-3 infected in MT-2 cells assessed as inhibition of viral replication in presence of 10% of fetal bovine serum by luciferase reporter gene based multicycle replication assay; assay type: functional, organism-based; conditions: Human immunodeficiency virus 1, NL4-3, MT2
[9] = system: Human immunodeficiency virus 1; assay: Antiviral activity against wild type HIV-1 NL4-3 harbouring Gag AV370 mutant infected in MT-2 cells assessed as inhibition of viral replication in presence of 10% of fetal bovine serum by luciferase reporter gene based multicycle replication assay; assay type: functional, organism-based; conditions: Human immunodeficiency virus 1, NL4-3, MT2
In short: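 Multiple-cycle replication assay in MT-2 cells using NL4-3-derived virus carrying a Renilla luciferase reporter (NLRepRlucP373S) as the growth marker. V370A and ΔV370 viruses are identical to WT except for that single substitution or deletion at position 370.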

[10] = system: Human immunodeficiency virus 1; assay: Antiviral activity against wild type HIV-1 NL4-3 harbouring Gag V370A mutant infected in MT-2 cells assessed as inhibition of viral replication in presence of 10% of fetal bovine serum by luciferase reporter gene based multicycle replication assay; assay type: functional, organism-based; conditions: Human immunodeficiency virus 1, NL4-3, MT2
[11] = Cytotoxicity against human MT2 cells; assay type: cell-based
[12] = system: Human immunodeficiency virus 1; assay: Antiviral activity against wild type HIV-1 NL4-3 harbouring Gag AV370/T371A mutant infected in MT-2 cells assessed as inhibition of viral replication in presence of 10% of fetal bovine serum by luciferase reporter gene based multicycle replication assay; assay type: functional, organism-based; conditions: Human immunodeficiency virus 1, NL4-3, MT2
[13] = system: Human immunodeficiency virus 1; assay: Antiviral activity against wild type HIV-1 NL4-3 harbouring Gag […]/V370A mutant infected in MT-2 cells assessed as inhibition of viral replication in presence of 10% of fetal bovine serum by luciferase reporter gene based multicycle replication assay; assay type: functional, organism-based; conditions: Human immunodeficiency virus 1, NL4-3, MT2
[14] = system: Human immunodeficiency virus 1; assay: Antiviral activity against wild type HIV-1 NL4-3 harbouring Gag A364V mutant infected in MT-2 cells assessed as inhibition of viral replication in presence of 10% of fetal bovine serum by luciferase reporter gene based multicycle replication assay; assay type: functional, organism-based; conditions: Human immunodeficiency virus 1, NL4-3, MT2
[15] = Oral bioavailability in rat measured at 5 mg/kg up to 24 hrs; assay type: ADME, organism-based; conditions: in vivo; in short: as §1
[16] = AUCtotal in rat at 5 mg/kg, po measured after 24 hrs; assay type: ADME, organism-based; parameters: route oral, dose 5 mg/kg, time 24 hrs; conditions: in vivo; in short: as §1
[17] = Cmax in rat at 5 mg/kg, po measured after 24 hrs; assay type: ADME, organism-based; parameters: route oral, dose 5 mg/kg, time 24 hrs; conditions: in vivo; in short: as §1
[18] = AUC in rat at 5 mg/kg, po; conditions: in vivo

Row | Structure (SMILES) | EC50 [1] | EC50 [8] | EC50 [9] | EC50 [10] | CC50 [11] | EC50 [13] | also measured
1 | C=C(C)[C@@H]1CC[C@]2(C(=O)O)CC[C@]3(C)[C@H](CC[C@@H]4[C@@]5(C)CC=C(c6ccc(C(=O)O)cc6)C(C)(C)[C@@H]5CC[C@]43C)[C@@H]12 | 316 nM | – | – | – | – | – | half-life [2]: > 2 h; half-life [3]: > 2 h; AUC at 24 h [4]: 5.7 µM·h; Tmax [5]: 4 h; clearance [6]: 1 mL/min/kg; Vd [7]: 0.1 L/kg
2 | C=C(C)[C@@H]1CC[C@]2(NCCN3CCC(S(C)(=O)=O)CC3)CC[C@]3(C)[C@H](CC[C@@H]4[C@@]5(C)CC=C(c6ccc(C(=O)O)cc6)C(C)(C)[C@@H]5CC[C@]43C)[C@@H]12 | – | 1.9 nM | – | – | – | – | –
3 | C=C(C)[C@@H]1CC[C@]2(NCCN3CCS(=O)(=O)CC3)CC[C@]3(C)[C@H](CC[C@@H]4[C@@]5(C)CC=C(C6=CC[C@H](C(=O)O)CC6)C(C)(C)[C@@H]5CC[C@]43C)[C@@H]12 | 5 nM | 1.3 nM | 4.1 nM | 2 nM | 4100 nM | – | –
4 | C=C(C)[C@@H]1CC[C@]2(CO)CC[C@]3(C)[C@H](CC[C@@H]4[C@@]5(C)CC=C(C#CC(=O)O)C(C)(C)[C@@H]5CC[C@]43C)[C@@H]12 | – | 252 nM | > 3000 nM | > 3000 nM | > 10000 nM | – | –
5 | C=C(C)[C@@H]1CC[C@]2(NCCN3CCS(=O)(=O)CC3)CC[C@]3(C)[C@H](CC[C@@H]4[C@@]5(C)CC=C(C6=CC7(C6)CC(C(=O)O)(C(=O)O)C7)C(C)(C)[C@@H]5CC[C@]43C)[C@@H]12 | – | 13 nM | 61.1 nM | 28.8 nM | > 30000 nM | – | –
6 | C=C(C)[C@@H]1CC[C@]2(NCCN3CCS(=O)(=O)CC3)CC[C@]3(C)[C@H](CC[C@@H]4[C@@]5(C)CC=C(CCCC(C(=O)O)C(=O)O)C(C)(C)[C@@H]5CC[C@]43C)[C@@H]12 | – | 306 nM | – | – | > 30000 nM | – | EC50 [12]: 555 nM
7 | C=C(C)[C@@H]1CC[C@]2(NCCN3CCS(=O)(=O)CC3)CC[C@]3(C)[C@H](CC[C@@H]4[C@@]5(C)CC=C(CCCCC(=O)O)C(C)(C)[C@@H]5CC[C@]43C)[C@@H]12 | – | 2.3 nM | – | – | 10200 nM | – | EC50 [12]: 118 nM
8 | C=C(C)[C@@H]1CC[C@]2(NCCN3CCS(=O)(=O)CC3)CC[C@]3(C)[C@H](CC[C@@H]4[C@@]5(C)CC=C(CCC(C)(C)CC(=O)O)C(C)(C)[C@@H]5CC[C@]43C)[C@@H]12 | 6.8 nM | 1.3 nM | 2.3 nM | – | 12300 nM | 1.6 nM | EC50 [14]: 1290 nM
9 | C=C(C)[C@@H]1CC[C@]2(NCCN3CCS(=O)(=O)CC3)CC[C@]3(C)[C@H](CC[C@@H]4[C@@]5(C)CC=C(CCCC(C)(C)C(=O)O)C(C)(C)[C@@H]5CC[C@]43C)[C@@H]12 | – | 5.3 nM | – | – | 8200 nM | – | EC50 [12]: 29.7 nM
10 | C=C(C)[C@@H]1CC[C@]2(NCCN3CCS(=O)(=O)CC3)CC[C@]3(C)[C@H](CC[C@@H]4[C@@]5(C)CC=C(C6=CC7(C6)CC(C(=O)O)C7)C(C)(C)[C@@H]5CC[C@]43C)[C@@H]12 (some centres undefined) | 7 nM | 1.5 nM | 5.9 nM | 1.6 nM | 11900 nM | 49 nM | EC50 [14]: 980 nM; half-life [2]: 1.15 h; half-life [3]: > 2 h; bioavailability [15]: 32%; AUC [16]: 13.5 µM·h; Tmax [5]: 6.3 h; Cmax [17]: 900 nM; clearance [6]: 2.9 mL/min/kg; Vd [7]: 1.4 L/kg
11 | C=C(C)[C@@H]1CC[C@]2(C(=O)O)CC[C@]3(C)[C@H](CC[C@@H]4[C@@]5(C)CC=C(C6=CC7(C6)CC(C(=O)O)(C(=O)O)C7)C(C)(C)[C@@H]5CC[C@]43C)[C@@H]12 | – | 28.3 nM | 437 nM | 85.4 nM | 18600 nM | – | –
12 | C=C(C)[C@@H]1CC[C@]2(NCCN3CCS(=O)(=O)CC3)CC[C@]3(C)[C@H](CC[C@@H]4[C@@]5(C)CC=C(CC6CCC(C(=O)O)CC6)C(C)(C)[C@@H]5CC[C@]43C)[C@@H]12 (some centres undefined) | – | 3 nM | – | – | 13500 nM | 12.4 nM | EC50 [12]: 5.6 nM; EC50 [14]: 1850 nM
13 | C=C(C)[C@@H]1CC[C@]2(NCCN3CCS(=O)(=O)CC3)CC[C@]3(C)[C@H](CC[C@@H]4[C@@]5(C)C=CC(=C6CC7(C6)CC(C(=O)O)(C(=O)O)C7)C(C)(C)[C@@H]5CC[C@]43C)[C@@H]12 | – | 26.7 nM | 60.8 nM | 53.1 nM | > 10000 nM | – | –
14 | C=C(C)[C@@H]1CC[C@]2(NCCN3CCS(=O)(=O)CC3)CC[C@]3(C)[C@H](CC[C@@H]4[C@@]5(C)CC=C(C6=CCC(C(=O)O)CC6)C(C)(C)[C@@H]5CC[C@]43C)[C@@H]12 (some centres undefined) | 8.9 nM | 0.6 nM | 2.1 nM | 0.8 nM | 9600 nM | – | –
15 | C=C(C)[C@@H]1CC[C@]2(NCCN3CCC(S(C)(=O)=O)CC3)CC[C@]3(C)[C@H](CC[C@@H]4[C@@]5(C)CC=C(C6=CC[C@@H](C(=O)O)CC6)C(C)(C)[C@@H]5CC[C@]43C)[C@@H]12 | 5 nM | 2.7 nM | 2.7 nM | – | 9000 nM | 14.7 nM | EC50 [14]: 1800 nM
16 | C=C(C)[C@@H]1CC[C@]2(NCCN3CCS(=O)(=O)CC3)CC[C@]3(C)[C@H](CC[C@@H]4[C@@]5(C)CC=C(C6=CC[C@@H](C(=O)O)CC6)C(C)(C)[C@@H]5CC[C@]43C)[C@@H]12 | 5.7 nM | 0.9 nM | 3.1 nM | 1.3 nM | 12200 nM | – | half-life [2]: 0.967 h; half-life [3]: > 2 h; bioavailability [15]: 58%; AUC [16]: 15.8 µM·h; Tmax [5]: 2.7 h; Cmax [17]: 1100 nM; clearance [6]: 4.3 mL/min/kg; Vd [7]: 2.3 L/kg
17 | C=C(C)[C@@H]1CC[C@]2(NCCN3CCC(S(C)(=O)=O)CC3)CC[C@]3(C)[C@H](CC[C@@H]4[C@@]5(C)CC=C(C6=CC[C@H](C(=O)O)CC6)C(C)(C)[C@@H]5CC[C@]43C)[C@@H]12 | 6.6 nM | 1.4 nM | 4.2 nM | – | 9100 nM | 9.6 nM | EC50 [14]: 878 nM
18 | C=C(C)[C@@H]1CC[C@]2(NCCN3CCS(=O)(=O)CC3)CC[C@]3(C)[C@H](CC[C@@H]4[C@@]5(C)CC=C(C6=CCC(C(=O)O)(C(=O)O)CC6)C(C)(C)[C@@H]5CC[C@]43C)[C@@H]12 | – | 99 nM | 40.1 nM | 39.2 nM | 13200 nM | 113 nM | –
19 | C=C(C)[C@@H]1CC[C@]2(C(=O)O)CC[C@]3(C)[C@H](CC[C@@H]4[C@@]5(C)CC[C@H](OC(=O)CC(C)(C)C(=O)O)C(C)(C)[C@@H]5CC[C@]43C)[C@@H]12 [BEVIRIMAT] | – | – | – | – | – | – | half-life [2]: > 2 h; half-life [3]: 0.492 h; F ([15]; 5 mg/kg, 24 h): 54%; Tmax [5]: 1.8 h
20 | C=C(C)[C@@H]1CC[C@]2(NCCN3CCS(=O)(=O)CC3)CC[C@]3(C)[C@H](CC[C@@H]4[C@@]5(C)CC=C(c6ccc(C(=O)O)cc6)C(C)(C)[C@@H]5CC[C@]43C)[C@@H]12 [BMS-955176] | 11.5 nM | – | 13 nM | 2.7 nM | – | 148 nM | EC50 [12]: 23 nM; half-life [2]: > 2 h; half-life [3]: > 2 h; AUC [16]: 14.2 µM·h; Tmax [5]: 6 h; Cmax [17]: 1200 nM; AUC [18]: 4.1 µM·h
